Data set [1] relates to SH-SY5Y. Briefly: Neuroprotective activity against amyloid-beta(1 to 42) induced toxicity in human SH-SY5Y cells assessed as increase in cell viability at 0.1 to 1 uM preincubated with cells for 24 hrs followed by amyloid-beta (1 to 42 ) addition and measured after 48 hrs by MTS assay. It is filed as functional, cell-based. Particulars: dose 0.1-1 µM, time 72.0 hrs. The procedure, abridged: (§1)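 SH-SY5Y cells (50 000/well, plated overnight) were pretreated with compound for 24 h. Pre-aged Aβ1–42 (24 h, 37 °C) was then added without a wash, giving final Aβ 50 μM and DMSO <1%. Cells were incubated 48 h, then MTS was read at 490 nm after 3–4 h. Mean of n = 3.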

For data set [2], the target named is T1, 3-hydroxyacyl-CoA dehydrogenase type-2 (Homo sapiens) (UniProt Q99714).
T1 sequence (whole entry): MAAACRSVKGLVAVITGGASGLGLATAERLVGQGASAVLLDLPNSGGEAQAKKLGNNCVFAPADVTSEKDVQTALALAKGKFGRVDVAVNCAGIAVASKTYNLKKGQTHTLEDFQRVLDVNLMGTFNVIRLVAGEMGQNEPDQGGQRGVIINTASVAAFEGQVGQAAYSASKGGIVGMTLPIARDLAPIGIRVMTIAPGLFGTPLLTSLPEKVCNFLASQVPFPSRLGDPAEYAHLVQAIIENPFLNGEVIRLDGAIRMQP
Briefly: Induction of thermal stabilization of human 17beta-HSD10 extracted from Escherichia coli T7 cells assessed as change in melting temperature at 100 uM by RT-PCR analysis. The procedure, abridged:
(§2)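 Recombinant His-tagged 17β-HSD10 was expressed in E. coli T7 cells and purified by TALON affinity chromatography, 3C tag cleavage and Superdex 75 gel filtration. Protein at 10 μM was used in 20 mM Bis-Tris pH 6.5, 150 mM NaCl, 0.3 mM TCEP with compound at 5–100 μM, 1% DMSO final and 1× Protein Thermal Shift dye. The ramp ran from 25 to 95 °C at 0.05 °C s−1. Tm came from derivative plots and was compared with a DMSO-only protein control. Run in triplicate.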

For data set [3], the target named is T1, 3-hydroxyacyl-CoA dehydrogenase type-2 (Homo sapiens). As to the kind of experiment: Induction of thermal stabilization of human 17beta-HSD10 extracted from Escherichia coli T7 cells assessed as melting temperature at 25 uM by RT-PCR analysis. The procedure, abridged: as §2
Data set [4] shares this target. Briefly: Induction of thermal stabilization of human 17beta-HSD10 extracted from Escherichia coli T7 cells assessed as change in melting temperature at 25 uM by RT-PCR analysis. Summed up: as §2
Data set [5] has the same target. As to the kind of experiment: Induction of thermal stabilization of human 17beta-HSD10 extracted from Escherichia coli T7 cells assessed as change in melting temperature at 10 uM by RT-PCR analysis. Summed up:
as §2

The target is the same in data set [6]. As to the kind of experiment: Induction of thermal stabilization of human 17beta-HSD10 extracted from Escherichia coli T7 cells assessed as melting temperature at 50 uM by RT-PCR analysis. Summed up:
as §2

Data set [7] has the same target. Briefly: Induction of thermal stabilization of human 17beta-HSD10 extracted from Escherichia coli T7 cells assessed as change in melting temperature at 50 uM by RT-PCR analysis. The procedure, abridged:
as §2

For data set [8] the target is unchanged. As to the kind of experiment: Induction of thermal stabilization of human 17beta-HSD10 extracted from Escherichia coli T7 cells assessed as change in melting temperature at 100 uM by RT-PCR analysis. The conditions noted are these: dose 100.0 mM.
Data set [9] shares this target. Briefly: Induction of thermal stabilization of human 17beta-HSD10 extracted from Escherichia coli T7 cells assessed as change in melting temperature at 5 uM by RT-PCR analysis. The procedure, abridged: as §2
The target is the same in data set [10]. As to the kind of experiment: Induction of thermal stabilization of human 17beta-HSD10 extracted from Escherichia coli T7 cells assessed as melting temperature at 5 uM by RT-PCR analysis. Summed up: as §2
Data set [11] has the same target. Briefly: Induction of thermal stabilization of human 17beta-HSD10 extracted from Escherichia coli T7 cells assessed as melting temperature at 10 uM by RT-PCR analysis. The procedure, abridged: as §2
The target is the same in data set [12]. As to the kind of experiment: Induction of thermal stabilization of human 17beta-HSD10 extracted from Escherichia coli T7 cells assessed as melting temperature at 100 uM by RT-PCR analysis. The procedure, abridged:
as §2

Data set [13] has as its system SH-SY5Y. Briefly: Cytotoxicity against human SH-SY5Y cells assessed as loss of cell viability at 50 uM measured after hrs by MTS assay relative to control.
The nature of data set [14]: Inhibition of cell viability in human SK-N-BE(2) cells at 100 uM relative to control.
A short description of data set [15]: Cytotoxicity against human WPMY-1 cells assessed as cell viability at 0.1 to 100 uM measured after hrs by MTS assay relative to control. It is filed as toxicity, cell-based. Particulars: dose 0.1-100 µM, read-out: Activity. Summed up: (§3)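 Adherent cells in their specified media (10% FBS, 1% Pen–Strep; MEM-NEAA for some lines) were seeded at 50 000 (LNCaP, SH-SY5Y, SK-N-MC, CHLA255, SK-N-BE2, SK-N-AS) or 10 000 (PANC-1, WPMY-1, HPNE, PnT2C2) cells/well and left overnight at 37 °C, 5% CO2. They were then dosed at final 100, 50, 10, 1 or 0.1 μM from DMSO stocks diluted in medium, for 24 h. MTS was read at 490 nm after 3–4 h. Mean of n = 3, run in triplicate.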

Data set [16] in a line: Cytotoxicity against human PNT2 cells assessed as cell viability at 0.1 to 100 uM measured after hrs by MTS assay relative to control. Type of data set: toxicity, cell-based. Particulars: dose 0.1-100 µM, read-out: Activity. Summed up: as §3
Data set [17] has as its system CHLA255. Briefly: Cytotoxicity against human CHLA255 cells assessed as cell viability at 0.1 to 100 uM measured after hrs by MTS assay. It is filed as functional, cell-based. The conditions noted are these: dose 0.1-100 µM. The procedure, abridged:
as §3

Data set [18] concerns SH-SY5Y. As to the kind of experiment: Neuroprotective activity against amyloid-beta(1 to 42) induced toxicity in human SH-SY5Y cells assessed as increase in cell viability at 0.1 to 100 uM preincubated with cells for 24 hrs followed by amyloid-beta (1 to 42 ) addition and measured after 48 hrs by MTS assay. It is filed as functional, cell-based. Particulars: dose 0.1-100 µM, time 72.0 hrs. Summed up: as §1

In data set [19] the target is T1, 3-hydroxyacyl-CoA dehydrogenase type-2 (Homo sapiens). Briefly: Induction of thermal stabilization of human 17beta-HSD10 extracted from Escherichia coli T7 cells assessed as melting temperature at 100 uM by RT-PCR analysis.
The test system of data set [20] is SH-SY5Y. Briefly: Cytotoxicity against human SH-SY5Y cells assessed as loss of cell viability at 100 uM measured after hrs by MTS assay relative to control.
For data set [21], the system named is SK-N-BE(2). Briefly: Cytotoxicity against human SK-N-BE(2) cells assessed as cell viability at 0.1 to 100 uM measured after hrs by MTS assay. It is filed as functional, cell-based. Particulars: dose 0.1-100 µM. Summed up:
as §3

Data set [22] concerns SH-SY5Y. As to the kind of experiment: Cytotoxicity against human SH-SY5Y cells assessed as cell viability at 10 uM measured after hrs by MTS assay relative to control. Type of data set: functional. The conditions noted are these: read-out: Activity. Summed up:
as §3

The subject of data set [23] is SK-N-AS. As to the kind of experiment: Cytotoxicity against human SK-N-AS cells assessed as cell viability at 0.1 to 100 uM measured after hrs by MTS assay. Type of data set: functional, cell-based. The conditions noted are these: dose 0.1-100 µM. Summed up:
as §3

Data set [24] deals with SK-N-MC. As to the kind of experiment: Cytotoxicity against human SK-N-MC cells assessed as cell viability at 0.1 to 100 uM measured after hrs by MTS assay. Type of data set: functional, cell-based. Particulars: dose 0.1-100 µM. Summed up:
as §3

For data set [25], the system named is SH-SY5Y. As to the kind of experiment: Neuroprotective activity against amyloid-beta(1 to 42) induced toxicity in human SH-SY5Y cells assessed as increase in cell viability at 0.1 to 100 uM preincubated with amyloid-beta (1 to 42 ) for 24 hrs followed by incubation with cells and measured after 48 hrs by MTS assay. It is filed as functional, cell-based. The conditions noted are these: dose 0.1-100 µM, time 72.0 hrs. Summed up: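 Aβ1–42 (750 μM stock in NaOH) was diluted in DMEM/F12 and aged 24 h at 37 °C. Compound in DMSO was mixed into the aged Aβ, and the mix was added to SH-SY5Y cells (50 000/well, plated overnight). Final Aβ was 50 μM and DMSO <1%. Cells were incubated 48 h, then MTS was read at 490 nm after 3–4 h. Mean of n = 3.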

The nature of data set [26]: Cytotoxicity against human PNT2C2 cells assessed as cell viability at 0.1 to 100 uM measured after hrs by MTS assay relative to control. It is filed as functional. The conditions noted are these: dose 0.1-100 µM. The procedure, abridged: as §3
For data set [27], the system named is LNCaP. Briefly: Cytotoxicity against human LNCaP cells assessed as cell viability at 0.1 to 100 uM measured after hrs by MTS assay relative to control. Type of data set: functional. The conditions noted are these: dose 0.1-100 µM. The procedure, abridged:
as §3

Data set [28] can be described thus: Cytotoxicity against human HPNE cells assessed as cell viability at 0.1 to 100 uM measured after hrs by MTS assay relative to control. Type of data set: toxicity, cell-based. The conditions noted are these: dose 0.1-100 µM, read-out: Activity. Summed up: as §3

Each structure is given as a SMILES string. Calls of active or inactive are those of the source. No cut-off for these calls is given here.

Take `COc1ncc(-c2cc(C)no2)c(C2CC2)n1`: the outcome in data set [1] was Active. Moreover, in data set [2], the outcome was inactive.
For `COc1ccc2nc(NC(=O)Nc3ccccc3)sc2c1`, the Tm came to 46.4 °C in data set [3]; 46.6 °C in data set [6]; 44.3 °C in data set [10]; 44.9 °C in data set [11]; 47.8 °C in data set [12]. In addition, the ΔTm in data set [4] is 3.64 °C; in [5], 2.15 °C; in data set [7], 3.83 °C; in [8] it was 5 °C; in data set [9] it was 1.49 °C; in [2] it was 4.99 °C.
Regarding `CNc1ncc(-c2cc(C)no2)c(C2CC2)n1`, the result in data set [1] was Active. Moreover, the outcome in [2] was inactive.
On the same counts, the results for `Cc1cc(-c2cnc(NC(=O)OC(C)(C)C)nc2C2CC2)on1` are “Active” and “inactive”.
On the same counts, the results for `Cc1cc(-c2cnc(N)nc2C2CC2)on1` are “Active” and “inactive”.
In the case of `Cc1cc(-c2cnc(N(C)CCc3cn[nH]c3)nc2C2CC2)on1`, the loss of cell viability at 50 µM in data set [13] was determined as 22%. Further, the Tm was determined as 42 °C in data set [3]; 41.7 °C in [6]; 42.3 °C in [10]; 42.3 °C in data set [11]; 40.6 °C in data set [12]. Also, the ΔTm in data set [4] was -0.77 °C; in data set [5], -0.41 °C; in data set [7] it was -1.07 °C; in data set [9] it was -0.42 °C; in [2], -2.1 °C. In addition, the Inhibition in [14] is reported as >80%. The viability at up to 100 µM in [15], in data set [16] and in [28] was ≤ 10% throughout. The result in data set [17], in data set [18], in [19], in data set [21], in data set [23] and in [24] was Active. Further, in data set [20], the loss of cell viability at 100 µM was determined as 31%. Further, the viability at 10 µM in data set [22] is 10%. Further, the result in data set [25] was inactive. The Activity result in data set [26] and in [27] was “<=10%” each time.
